≈ marks a conversion by molar mass, not a printed value. Calls of active or inactive are those of the source.
Tests used:
Escherichia coli [1] = assay: Inhibition of multidrug resistance efflux pump in Escherichia coli assessed as concentration required to reduce levofloxacin MIC by 4-fold by checkerboard assay
HeLa = assay: Cytotoxicity against human HeLa cells; assay type: cell-based
Escherichia coli [2] = assay: Effect on outer membrane permeability in AcrAB-deficient Escherichia coli HN1159 assessed as influx of nitrocefin at 20 uM; assay type: functional
Escherichia coli [3] = assay: Inhibition of multidrug resistance efflux pump in wild-type Escherichia coli AB1157 assessed as concentration required to reduce piperacillin MIC by 4-fold by checkerboard assay
Escherichia coli [4] = assay: Inhibition of lactose permease-dependent [3H]TMG uptake in Escherichia coli HN1157 up to 20 uM
Summary of the method: (§1)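 Proton motive force probed in E. coli HN1157 by LacY permease-mediated accumulation of [methyl-3H] thiogalactopyranoside (stock 1 mCi/ml, 7 Ci/mmol), compounds tested at concentrations up to 20 µM.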

[5] = Aqueous solubility of the compound by nephlometric method; assay type: physicochemical
Summary of the method: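 Maximum solubility in water, measured by nephelometry.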

[6] = Inhibition of mouse liver microsome CYP3A4 at 3 uM after 10 mins by luminescence assay; assay type: ADME; conditions: microsomes
[7] = Metabolic stability in human liver microsomes assessed as compound remaining at 25 uM after 60 mins by HPLC analysis in presence of NADPH; assay type: ADME; conditions: read-out: Stability
Summary of the method: (§2)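 Human or mouse liver microsomes at 0.5 mg/mL in 100 mM potassium phosphate pH 7.4 with 3 mM MgCl2, test compound 25 µM final, with or without (control) 2 mM NADPH; 37 °C for one hour, then stopped with equal volume acetonitrile containing 0.1% trifluoroacetic acid. Value: peak area with NADPH relative to no-NADPH control, as percent remaining.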

Escherichia coli [8] = assay: Antibacterial activity against Escherichia coli at 100 uM; assay type: functional, organism-based
[9] = Metabolic stability in mouse liver microsomes assessed as compound remaining at 25 uM after 60 mins by HPLC analysis in presence of NADPH; assay type: ADME; conditions: read-out: Stability; summary of the method: as §2
Escherichia coli [10] = assay: Inhibition of lactose permease in Escherichia coli HN1157 assessed as [3H]TMG accumulation up to 20 uM relative to control; summary of the method: as §1
Escherichia coli [11] = assay: Antibacterial activity against wild-type Escherichia coli AB1157; assay type: functional
Summary of the method: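 MIC determined according to CLSI guidelines, with modifications described in earlier work.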

Escherichia coli [12] = assay: Antibacterial activity against TolC-deficient Escherichia coli AB1157; assay type: functional
Summary of the method: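 MIC determined following CLSI guidelines, with modifications from the authors' earlier work, in the TolC-deficient mutant of E. coli AB1157.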

Compound | INH (Escherichia coli [1]) | CC50 (HeLa) | Activity (Escherichia coli [2]) | INH (Escherichia coli [3]) | inhibition (Escherichia coli [4]) | solubility kinetic [5] | inhibition (INH) [6] | remaining at 1 h, 25 µM [7] | Activity (Escherichia coli [8]) | remaining at 1 h, 25 µM [9] | [3H]TMG accumulation relative to control (Escherichia coli [10]) | MIC (Escherichia coli [11]) | MIC (Escherichia coli [12])
CC1CN(c2nc(SCCc3cccnc3)c(C#N)c3c2COC(C)(C)C3)CC(C)O1 (stereo not drawn) | 12.5 µM | 42.6 µM | 86% | 3.1 µM | inactive | ≥ 100 µM | 0% | 53% | inactive | 19% |  |  | 
COCCN1CCN(c2nc(SCCc3ccc(OC)cc3)c(C#N)c3c2COC(C)(C)C3)CC1 | 6.3 µM | 34.8 µM | 94% | 3.1 µM | inactive | ≥ 100 µM | 42% |  | inactive | 17% | 103% |  | 
CC1CN(c2nc(SCCc3ccc(NC(=O)OC(C)(C)C)cc3)c(C#N)c3c2COC(C)(C)C3)CC(C)O1 (stereo not drawn) | 0.8 µM | > 100 µM | 99% | 0.4 µM | inactive | 100 µM (≈ 55.3 µg/mL) | 0% | 59% | inactive | 66% |  |  | 
C[C@H]1COc2c(N3CCN(C)CC3)c(F)cc3c(=O)c(C(=O)O)cn1c23 [LEVOFLOXACIN] |  |  |  |  |  |  |  |  |  |  |  | 0.063 µM (≈ 0.0228 µg/mL) | 0.016 µM (≈ 0.00578 µg/mL)
COCCN1CCN(c2nc(SCCc3ccc(OC)c(OC)c3)c(C#N)c3c2COC(C)(C)C3)CC1 | 1.6 µM | 38.8 µM | 100% | 0.4 µM | inactive | ≥ 100 µM | 48% | 20% | inactive | 13% | 100% |  | 
CCN1CCN(C(=O)N[C@@H](C(=O)N[C@@H]2C(=O)N3[C@@H]2SC(C)(C)[C@@H]3C(=O)O)c2ccccc2)C(=O)C1=O [PIPERACILLIN] |  |  |  |  |  |  |  |  |  |  |  | 4 µM (≈ 2.07 µg/mL) | 0.125 µM (≈ 0.0647 µg/mL)
CC(=O)Nc1ccc(CCSc2nc(N3CC(C)OC(C)C3)c3c(c2C#N)CC(C)(C)OC3)cc1 (stereo not drawn) | 0.1 µM | 60.5 µM | 100% | 0.1 µM | inactive | 50 µM (≈ 24.7 µg/mL) | 61% | 37% | inactive | 0% | 97% |  | 
CC1(C)Cc2c(C#N)c(SCc3ccccc3)nc(N3CCOCC3)c2CO1 | > 100 µM |  |  | > 100 µM | inactive |  |  |  | inactive |  |  |  | 
CC1(C)Cc2c(C#N)c(SCCc3cccc(C#N)c3)nc(N3CCOCC3)c2CO1 | 12.5 µM | > 100 µM |  | 3.9 µM |  |  |  |  | inactive |  |  |  | 
C=CC(=O)Nc1ccc(CCSc2nc(N3CC(C)OC(C)C3)c3c(c2C#N)CC(C)(C)OC3)cc1 (stereo not drawn) | 0.1 µM | 62.4 µM | 89% | 0.05 µM | inactive | 25 µM (≈ 12.7 µg/mL) |  | 100% | inactive | 49% | 99% |  | 
CC1(C)Cc2c(C#N)c(SCCc3ccc(S(=O)(=O)O)cc3)nc(N3CCOCC3)c2CO1 | > 100 µM | 17.2 µM |  | > 100 µM |  |  |  |  | inactive |  |  |  | 

— ChEMBL document CHEMBL3399972, “Structure-activity relationships of a novel pyranopyridine series of Gram-negative bacterial efflux pump inhibitors” (Bioorg Med Chem, 2015)
